Series [1] has as its target T1, Solute carrier organic anion transporter family member 1B1 (Homo sapiens, UniProt Q9Y6L6).
T1 sequence (Q9Y6L6 whole entry): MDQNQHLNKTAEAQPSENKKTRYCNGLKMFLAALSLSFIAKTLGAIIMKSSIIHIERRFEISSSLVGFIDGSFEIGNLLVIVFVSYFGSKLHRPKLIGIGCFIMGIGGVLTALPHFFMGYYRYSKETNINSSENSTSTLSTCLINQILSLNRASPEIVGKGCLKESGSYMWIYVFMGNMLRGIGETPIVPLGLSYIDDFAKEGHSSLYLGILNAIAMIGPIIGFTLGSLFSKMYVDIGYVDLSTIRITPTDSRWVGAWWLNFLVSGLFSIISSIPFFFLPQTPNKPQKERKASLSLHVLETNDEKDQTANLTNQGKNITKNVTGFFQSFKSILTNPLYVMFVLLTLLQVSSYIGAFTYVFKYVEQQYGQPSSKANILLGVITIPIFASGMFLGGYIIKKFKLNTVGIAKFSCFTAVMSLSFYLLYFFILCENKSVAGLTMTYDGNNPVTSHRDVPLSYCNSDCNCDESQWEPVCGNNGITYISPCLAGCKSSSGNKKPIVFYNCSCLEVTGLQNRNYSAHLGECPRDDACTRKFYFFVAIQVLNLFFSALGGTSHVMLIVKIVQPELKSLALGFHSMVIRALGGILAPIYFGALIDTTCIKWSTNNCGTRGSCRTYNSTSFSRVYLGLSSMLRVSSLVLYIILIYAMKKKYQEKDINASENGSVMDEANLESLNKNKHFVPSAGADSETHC
The series is described as follows: TP_TRANSPORTER: inhibition of E1S uptake (E1S: 0.004 uM, PAH: 500 uM) in Xenopus laevis oocytes. The conditions noted are these: oocyte. In kind it is functional, cell-based. In a few lines:
(§1)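 Oocytes injected with OATP-C cRNA (25 ng), cultured 3 days in modified Barth's solution, then incubated 30 min at 25 °C in medium 1 (pH 7.4) with [3H]estrone-3-sulfate (4 nM) plus or minus inhibitor. OATP-C-specific uptake = total minus water-injected oocyte uptake, expressed as percent of control; mean ± s.e.m., n = 5–10.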

The target of series [2] is T1, Solute carrier organic anion transporter family member 1B1. The series is described as follows: TP_TRANSPORTER: inhibition of E1S uptake (E1S: 0.004 uM, YdAG: 1000 uM) in Xenopus laevis oocytes. It is filed as functional, cell-based. As to conditions: oocyte. In a few lines:
as §1

Series [3] shares this target. The series is described as follows: TP_TRANSPORTER: uptake of [D-Pen2,D-Pen5]-enkephalin at a concentration of 0.02 u M in Xenopus laevis oocytes. In kind it is functional, cell-based. As to conditions: oocyte, 0.02 µM. The method, boiled down:
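OATP-C cRNA- or water-injected oocytes incubated 60 min at 25 °C in medium 1 (pH 7.4) with [3H]DPDPE (20 nM). Washed with ice-cold buffer, solubilized in 5% SDS, radioactivity counted. Uptake given as cell-to-medium ratio (uptake amount divided by medium concentration); mean ± s.e.m., n = 5–10.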

Series [4] addresses T2, Solute carrier organic anion transporter family member 1B1 (OATP1B1) (Homo sapiens, UniProt Q9Y6L6).
T2 sequence (Q9Y6L6 whole entry): T1 sequence (Q9Y6L6 whole entry)
The series is described as follows: TP_TRANSPORTER: inhibition of E1S uptake (E1S: 0.004 uM, Quinidine: 500 uM) in Xenopus laevis oocytes. In kind it is functional, cell-based, Oocyte. More on the design: scale not given: the % may be the effect or the level left. As to conditions: probe E1S (0.004 uM), read-out: Activity. In a few lines:
as §1

In series [5] the target is T2, Solute carrier organic anion transporter family member 1B1 (OATP1B1). The series is described as follows: TP_TRANSPORTER: inhibition of E1S uptake (E1S: 0.004 uM, Ala5: 5000 uM) in Xenopus laevis oocytes. In kind it is functional, cell-based, Oocyte. More on the design: scale not given: the % may be the effect or the level left. As to conditions: probe E1S (0.004 uM), read-out: Activity. The method, boiled down: as §1

Series [6] shares this target. The series is described as follows: in vitro. The conditions noted are these: xenopus laevis, Xenopus laevis oocytes, probe E1S (0.004 uM).
Series [7] has the same target. The series is described as follows: TP_TRANSPORTER: inhibition of E1S uptake (E1S: 0.004 uM, DADLE: 1000 uM) in Xenopus laevis oocytes. In kind it is functional, cell-based, Oocyte. More on the design: scale not given: the % may be the effect or the level left. As to conditions: probe E1S (0.004 uM), read-out: Activity. In a few lines: as §1
The target in series [8] is T1, Solute carrier organic anion transporter family member 1B1. The series is described as follows: TP_TRANSPORTER: inhibition of E1S uptake (E1S: 0.004 uM, Carnitine: 50 uM) in Xenopus laevis oocytes. It is filed as functional, cell-based. As to conditions: oocyte. The method, boiled down: as §1
For series [9] the target is unchanged. The series is described as follows: TP_TRANSPORTER: inhibition of E1S uptake (E1S: 0.004 uM, Ala4: 5000 uM) in Xenopus laevis oocytes. It is filed as functional, cell-based. The conditions noted are these: oocyte. The method, boiled down: as §1
Series [10] concerns the target T2, Solute carrier organic anion transporter family member 1B1 (OATP1B1). The series is described as follows: TP_TRANSPORTER: inhibition of DPDPE uptake (DPDPE: 0.02 uM) in Xenopus laevis oocytes. It is filed as functional, cell-based, Oocyte. The conditions noted are these: probe DPDPE (0.02 uM). More on the design: scale not given: the % may be the effect or the level left.

Series [11] has the same target. The series is described as follows: TP_TRANSPORTER: inhibition of E1S uptake (E1S: 0.004 uM, des-tyrosine DADLE: 1000 uM) in Xenopus laevis oocytes. It is filed as functional, cell-based, Oocyte. The arrangement: scale not given: the % may be the effect or the level left. As to conditions: probe E1S (0.004 uM), read-out: Activity. The method, boiled down:
as §1

For series [12] the target is unchanged. The series is described as follows: TP_TRANSPORTER: inhibition of E1S uptake (E1S: 0.004 uM, BSP: 50 uM) in Xenopus laevis oocytes. It is filed as functional, cell-based, Oocyte. The arrangement: scale not given: the % may be the effect or the level left. The conditions noted are these: probe E1S (0.004 uM), read-out: Activity. The method, boiled down:
as §1

Series [13] deals with T1, Solute carrier organic anion transporter family member 1B1. The series is described as follows: TP_TRANSPORTER: inhibition of E1S uptake (E1S: 0.004 uM, Gly4: 5000 uM) in Xenopus laevis oocytes. It is filed as functional, cell-based. As to conditions: oocyte. The method, boiled down: as §1
The target is the same in series [14]. The series is described as follows: TP_TRANSPORTER: inhibition of E1S uptake (E1S: 0.004 uM, CCK-8: 100 uM) in Xenopus laevis oocytes. It is filed as functional, cell-based. More on the design: scale not given: the % may be the effect or the level left. The conditions noted are these: oocyte. The method, boiled down: as §1
Series [15] addresses T2, Solute carrier organic anion transporter family member 1B1 (OATP1B1). The series is described as follows: TP_TRANSPORTER: inhibition of E1S uptake (E1S: 0.004 uM, YGG: 1000 uM) in Xenopus laevis oocytes. The arrangement: scale not given: the % may be the effect or the level left. It is filed as functional, cell-based, Oocyte. As to conditions: probe E1S (0.004 uM), read-out: Activity. The method, boiled down: as §1

Data on 15 compounds can be found in ChEMBL document CHEMBL2074476, “Contribution of organic anion transporting polypeptide OATP-C to hepatic elimination of the opioid pentapeptide analogue [D-Ala2, D-Leu5]-enkephalin” (J Pharm Pharmacol, 2003).

Where a SMILES comes first, the peptide text is derived from it. [ ]: non-standard residue; d: D form.

On to `Nc1ccc(C(=O)NCC(=O)O)cc1` [AMINOHIPPURIC ACID], for which the Activity result in [1] was “is not an inhibitor [-]”.
With `C[C@@H](NC(=O)[C@@H](N)Cc1ccc(O)cc1)C(=O)NCC(=O)O` (H-Tyr-[dA]-Gly-OH), the Activity entry in series [2] was “is not an inhibitor [-]”.
Turning to `CC1(C)SSC(C)(C)[C@@H](NC(=O)[C@@H](N)Cc2ccc(O)cc2)C(=O)NCC(=O)N[C@@H](Cc2ccccc2)C(=O)N[C@H]1C(=O)O`, in [3], the Activity result is “substrate [+]”.
In the case of `C=C[C@H]1C[N@@]2CC[C@H]1C[C@@H]2[C@@H](O)c1ccnc2ccc(OC)cc12` [QUINIDINE], in [4], the activity at 500 µM is 81%.
Regarding `C[C@H](N)C(=O)N[C@@H](C)C(=O)N[C@@H](C)C(=O)N[C@@H](C)C(=O)N[C@@H](C)C(=O)O`, the activity at 5000 µM in series [5] came out at 86.3%.
In series [6], `CC(C)C[C@H](NC(=O)[C@H](Cc1ccccc1)NC(=O)CNC(=O)CNC(=O)[C@@H](N)Cc1ccc(O)cc1)C(=O)O` [ENKEPHALIN] registered an activity at 1000 µM of 26.8%.
With `CC(C)C[C@@H](NC(=O)[C@H](Cc1ccccc1)NC(=O)CNC(=O)[C@@H](C)NC(=O)[C@@H](N)Cc1ccc(O)cc1)C(=O)O` [DADLE], the activity at 1000 µM in series [7] worked out at 35.4%.
In the case of `C[N+](C)(C)CC(O)CC(=O)[O-]` (stereo unspecified) [CARNITINE], the Activity entry in series [8] was “is not an inhibitor [-]”.
With `C[C@H](N)C(=O)N[C@@H](C)C(=O)N[C@@H](C)C(=O)N[C@@H](C)C(=O)O` (H-AAAA-OH), in series [9], the Activity result is “is not an inhibitor [-]”.
For `C[C@]12CC[C@@H]3c4ccc(OS(=O)(=O)O)cc4CC[C@H]3[C@@H]1CCC2=O` [ESTRONE SULFURIC ACID], in [10], the Activity was found to be 50%.
With `CC(C)C[C@@H](NC(=O)[C@H](Cc1ccccc1)NC(=O)CNC(=O)[C@@H](C)N)C(=O)O`, the activity at 1000 µM in [11] turned out to be 62.5%.
In series [10], `O=C1OC(c2ccc(O)c(S(=O)(=O)O)c2)(c2ccc(O)c(S(=O)(=O)O)c2)c2c(Br)c(Br)c(Br)c(Br)c21` [SULFOBROMOPHTHALEIN SODIUM] had an Activity of 25%. Besides, in series [12], the activity at 50 µM was found to be 8%.
Take `NCC(=O)NCC(=O)NCC(=O)NCC(=O)O` (H-GGGG-OH): the Activity result in series [13] is “is not an inhibitor [-]”.
On to `CSCC[C@H](NC(=O)[C@H](Cc1ccc(OS(=O)(=O)O)cc1)NC(=O)[C@@H](N)CC(=O)O)C(=O)NCC(=O)N[C@@H](Cc1c[nH]c2ccccc12)C(=O)N[C@@H](CCSC)C(=O)N[C@@H](CC(=O)O)C(=O)N[C@@H](Cc1ccccc1)C(N)=O` [SINCALIDE], for which the Activity in [14] is given as 9.1%.
`N[C@@H](Cc1ccc(O)cc1)C(=O)NCC(=O)NCC(=O)O` (H-Tyr-Gly-Gly-OH): the activity at 1000 µM in series [15] is 77.2%.
